Data as given in ChEMBL document CHEMBL5058577, “EUbOPEN Chemogenomics Library 2 (Multiplex)” (2022).

Tested on: HEK-293T
Assay: Multiplex assay against HEK293T
Format: toxicity, cell-based
Conditions: human
Procedure, shortened: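 Live cells were stained at seeding with Hoechst33342, BioTracker Green Microtubule Cytoskeleton Dye, MitoTracker Red and Annexin V Alexa Fluor 680, then imaged on a CQ1 microscope at 37°C and 5% CO2 after compound addition. CellPathfinder machine-learning gating split cells into Hoechst high-intensity objects or normal cells. Normal cells were split into healthy, pyknosed or fragmented nuclei, and pyknosed cells into mitotic or apoptotic. Tubulin, mitochondrial-mass and membrane-permeability phenotypes are per cents of healthy-nucleus cells.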

[1] = 12 h, 1 µM, compound concentration 1 uM, replicate 1
[2] = 12 h, 1 µM, compound concentration 1 uM, replicate 2
[3] = 12 h, 10 µM, compound concentration 10 uM, replicate 1
[4] = 12 h, 10 µM, compound concentration 10 uM, replicate 2
[5] = 24 h, 1 µM, compound concentration 1 uM, replicate 1
[6] = 24 h, 1 µM, compound concentration 1 uM, replicate 2
[7] = 24 h, 10 µM, compound concentration 10 uM, replicate 1
[8] = 24 h, 10 µM, compound concentration 10 uM, replicate 2
[9] = 48 h, 1 µM, compound concentration 1 uM, replicate 1
[10] = 48 h, 1 µM, compound concentration 1 uM, replicate 2
[11] = 48 h, 10 µM, compound concentration 10 uM, replicate 1
[12] = 48 h, 10 µM, compound concentration 10 uM, replicate 2

CCCCC[C@H](O)/C=C/[C@H]1[C@H](O)CC(=O)[C@@H]1CCCCCCC(=O)O [ALPROSTADIL]
Population Apoptotic (%) [1]: 35%
Population Fragmented Nuclei (%) [1]: 7%
Population Healthy Nuclei (%) [1]: 79%
Population Hoechst High Intensity Objects (%) [1]: 7%
Population Membrane Permeable-Phenotype (%) [1]: 0%
Population Mitochondria Different-Phenotype (%) [1]: 42%
Population Mitotic Cells (%) [1]: 64%
Population Normal (%) [1]: 92%
Population Pyknosed Nuclei (%) [1]: 13%
Population Tubulin-Different-Phenotype (%) [1]: 28%
Total Cell Count [1]: 471
Population Apoptotic (%) [2]: 50%
Population Fragmented Nuclei (%) [2]: 6%
Population Healthy Nuclei (%) [2]: 80%
Population Hoechst High Intensity Objects (%) [2]: 6%
Population Mitochondria Different-Phenotype (%) [2]: 55%
Population Mitotic Cells (%) [2]: 49%
Population Normal (%) [2]: 93%
Population Tubulin-Different-Phenotype (%) [2]: 18%
Total Cell Count [2]: 392
Population Apoptotic (%) [3]: 33%
Population Fragmented Nuclei (%) [3]: 7%
Population Healthy Nuclei (%) [3]: 78%
Population Hoechst High Intensity Objects (%) [3]: 6%
Population Membrane Permeable-Phenotype (%) [3]: 1%
Population Mitochondria Different-Phenotype (%) [3]: 48%
Population Mitotic Cells (%) [3]: 66%
Population Normal (%) [3]: 93%
Population Pyknosed Nuclei (%) [3]: 14%
Population Tubulin-Different-Phenotype (%) [3]: 33%
Total Cell Count [3]: 318
Population Healthy Nuclei (%) [4]: 75%
Population Hoechst High Intensity Objects (%) [4]: 9%
Population Membrane Permeable-Phenotype (%) [4]: 0%
Population Mitochondria Different-Phenotype (%) [4]: 64%
Population Normal (%) [4]: 90%
Population Pyknosed Nuclei (%) [4]: 17%
Population Tubulin-Different-Phenotype (%) [4]: 30%
Total Cell Count [4]: 309
Population Apoptotic (%) [5]: 35%
Population Fragmented Nuclei (%) [5]: 9%
Population Healthy Nuclei (%) [5]: 79%
Population Hoechst High Intensity Objects (%) [5]: 3%
Population Membrane Permeable-Phenotype (%) [5]: 1%
Population Mitochondria Different-Phenotype (%) [5]: 22%
Population Mitotic Cells (%) [5]: 64%
Population Normal (%) [5]: 96%
Population Pyknosed Nuclei (%) [5]: 10%
Population Tubulin-Different-Phenotype (%) [5]: 15%
Total Cell Count [5]: 605
Population Apoptotic (%) [6]: 34%
Population Fragmented Nuclei (%) [6]: 6%
Population Healthy Nuclei (%) [6]: 85%
Population Hoechst High Intensity Objects (%) [6]: 4%
Population Membrane Permeable-Phenotype (%) [6]: 0%
Population Mitochondria Different-Phenotype (%) [6]: 35%
Population Mitotic Cells (%) [6]: 65%
Population Normal (%) [6]: 95%
Population Pyknosed Nuclei (%) [6]: 8%
Population Tubulin-Different-Phenotype (%) [6]: 14%
Total Cell Count [6]: 526
Population Apoptotic (%) [7]: 32%
Population Fragmented Nuclei (%) [7]: 11%
Population Healthy Nuclei (%) [7]: 76%
Population Hoechst High Intensity Objects (%) [7]: 2%
Population Membrane Permeable-Phenotype (%) [7]: 0%
Population Mitochondria Different-Phenotype (%) [7]: 26%
Population Mitotic Cells (%) [7]: 67%
Population Normal (%) [7]: 97%
Population Pyknosed Nuclei (%) [7]: 12%
Population Tubulin-Different-Phenotype (%) [7]: 23%
Total Cell Count [7]: 439
Population Apoptotic (%) [8]: 36%
Population Fragmented Nuclei (%) [8]: 7%
Population Healthy Nuclei (%) [8]: 79%
Population Hoechst High Intensity Objects (%) [8]: 8%
Population Mitochondria Different-Phenotype (%) [8]: 50%
Population Mitotic Cells (%) [8]: 63%
Population Normal (%) [8]: 91%
Population Tubulin-Different-Phenotype (%) [8]: 22%
Total Cell Count [8]: 345
Population Apoptotic (%) [9]: 32%
Population Fragmented Nuclei (%) [9]: 13%
Population Healthy Nuclei (%) [9]: 79%
Population Hoechst High Intensity Objects (%) [9]: 2%
Population Membrane Permeable-Phenotype (%) [9]: 2%
Population Mitochondria Different-Phenotype (%) [9]: 12%
Population Mitotic Cells (%) [9]: 67%
Population Normal (%) [9]: 97%
Population Pyknosed Nuclei (%) [9]: 7%
Population Tubulin-Different-Phenotype (%) [9]: 11%
Total Cell Count [9]: 1005
Population Apoptotic (%) [10]: 13%
Population Fragmented Nuclei (%) [10]: 16%
Population Healthy Nuclei (%) [10]: 77%
Population Hoechst High Intensity Objects (%) [10]: 3%
Population Membrane Permeable-Phenotype (%) [10]: 0%
Population Mitochondria Different-Phenotype (%) [10]: 21%
Population Mitotic Cells (%) [10]: 86%
Population Normal (%) [10]: 96%
Population Pyknosed Nuclei (%) [10]: 6%
Population Tubulin-Different-Phenotype (%) [10]: 12%
Total Cell Count [10]: 714
Population Apoptotic (%) [11]: 25%
Population Fragmented Nuclei (%) [11]: 15%
Population Healthy Nuclei (%) [11]: 76%
Population Hoechst High Intensity Objects (%) [11]: 2%
Population Membrane Permeable-Phenotype (%) [11]: 1%
Population Mitochondria Different-Phenotype (%) [11]: 17%
Population Mitotic Cells (%) [11]: 75%
Population Normal (%) [11]: 97%
Population Pyknosed Nuclei (%) [11]: 7%
Population Tubulin-Different-Phenotype (%) [11]: 15%
Total Cell Count [11]: 685
Population Apoptotic (%) [12]: 20%
Population Fragmented Nuclei (%) [12]: 14%
Population Healthy Nuclei (%) [12]: 79%
Population Membrane Permeable-Phenotype (%) [12]: 0%
Population Mitochondria Different-Phenotype (%) [12]: 30%
Population Mitotic Cells (%) [12]: 80%
Population Pyknosed Nuclei (%) [12]: 6%
Population Tubulin-Different-Phenotype (%) [12]: 14%
Total Cell Count [12]: 537

CCCCCCNC(=O)Nc1ccc(S(=O)(=O)Nc2ccc(CCNC[C@H](O)COc3ccc(O)cc3)cc2)cc1 [L-755507]
Population Apoptotic (%) [1]: 35%
Population Fragmented Nuclei (%) [1]: 8%
Population Healthy Nuclei (%) [1]: 84%
Population Hoechst High Intensity Objects (%) [1]: 7%
Population Membrane Permeable-Phenotype (%) [1]: 0%
Population Mitochondria Different-Phenotype (%) [1]: 39%
Population Mitotic Cells (%) [1]: 64%
Population Normal (%) [1]: 92%
Population Pyknosed Nuclei (%) [1]: 7%
Population Tubulin-Different-Phenotype (%) [1]: 28%
Total Cell Count [1]: 494
Population Apoptotic (%) [2]: 31%
Population Fragmented Nuclei (%) [2]: 6%
Population Healthy Nuclei (%) [2]: 83%
Population Mitochondria Different-Phenotype (%) [2]: 64%
Population Mitotic Cells (%) [2]: 68%
Population Pyknosed Nuclei (%) [2]: 10%
Population Tubulin-Different-Phenotype (%) [2]: 32%
Total Cell Count [2]: 403
Population Apoptotic (%) [3]: 58%
Population Fragmented Nuclei (%) [3]: 10%
Population Healthy Nuclei (%) [3]: 74%
Population Hoechst High Intensity Objects (%) [3]: 17%
Population Membrane Permeable-Phenotype (%) [3]: 0%
Population Mitochondria Different-Phenotype (%) [3]: 69%
Population Mitotic Cells (%) [3]: 41%
Population Normal (%) [3]: 82%
Population Pyknosed Nuclei (%) [3]: 14%
Population Tubulin-Different-Phenotype (%) [3]: 68%
Total Cell Count [3]: 384
Population Apoptotic (%) [4]: 71%
Population Fragmented Nuclei (%) [4]: 8%
Population Healthy Nuclei (%) [4]: 79%
Population Hoechst High Intensity Objects (%) [4]: 7%
Population Mitochondria Different-Phenotype (%) [4]: 87%
Population Mitotic Cells (%) [4]: 28%
Population Normal (%) [4]: 92%
Population Pyknosed Nuclei (%) [4]: 11%
Population Tubulin-Different-Phenotype (%) [4]: 61%
Total Cell Count [4]: 341
Population Apoptotic (%) [5]: 19%
Population Fragmented Nuclei (%) [5]: 9%
Population Healthy Nuclei (%) [5]: 80%
Population Hoechst High Intensity Objects (%) [5]: 5%
Population Membrane Permeable-Phenotype (%) [5]: 0%
Population Mitochondria Different-Phenotype (%) [5]: 20%
Population Mitotic Cells (%) [5]: 80%
Population Normal (%) [5]: 94%
Population Pyknosed Nuclei (%) [5]: 9%
Population Tubulin-Different-Phenotype (%) [5]: 20%
Total Cell Count [5]: 634
Population Apoptotic (%) [6]: 30%
Population Fragmented Nuclei (%) [6]: 11%
Population Hoechst High Intensity Objects (%) [6]: 4%
Population Mitochondria Different-Phenotype (%) [6]: 42%
Population Mitotic Cells (%) [6]: 70%
Population Normal (%) [6]: 95%
Population Pyknosed Nuclei (%) [6]: 7%
Population Tubulin-Different-Phenotype (%) [6]: 22%
Total Cell Count [6]: 547
Population Apoptotic (%) [7]: 26%
Population Fragmented Nuclei (%) [7]: 8%
Population Healthy Nuclei (%) [7]: 80%
Population Hoechst High Intensity Objects (%) [7]: 14%
Population Membrane Permeable-Phenotype (%) [7]: 0%
Population Mitochondria Different-Phenotype (%) [7]: 59%
Population Mitotic Cells (%) [7]: 73%
Population Normal (%) [7]: 85%
Population Pyknosed Nuclei (%) [7]: 11%
Population Tubulin-Different-Phenotype (%) [7]: 42%
Total Cell Count [7]: 461
Population Apoptotic (%) [8]: 48%
Population Fragmented Nuclei (%) [8]: 7%
Population Healthy Nuclei (%) [8]: 83%
Population Hoechst High Intensity Objects (%) [8]: 9%
Population Mitochondria Different-Phenotype (%) [8]: 68%
Population Mitotic Cells (%) [8]: 51%
Population Normal (%) [8]: 90%
Population Pyknosed Nuclei (%) [8]: 9%
Population Tubulin-Different-Phenotype (%) [8]: 51%
Total Cell Count [8]: 402
Population Apoptotic (%) [9]: 10%
Population Fragmented Nuclei (%) [9]: 12%
Population Healthy Nuclei (%) [9]: 81%
Population Hoechst High Intensity Objects (%) [9]: 3%
Population Membrane Permeable-Phenotype (%) [9]: 2%
Population Mitochondria Different-Phenotype (%) [9]: 16%
Population Mitotic Cells (%) [9]: 89%
Population Normal (%) [9]: 96%
Population Pyknosed Nuclei (%) [9]: 6%
Population Tubulin-Different-Phenotype (%) [9]: 15%
Total Cell Count [9]: 1052
Population Apoptotic (%) [10]: 15%
Population Fragmented Nuclei (%) [10]: 13%
Population Healthy Nuclei (%) [10]: 80%
Population Hoechst High Intensity Objects (%) [10]: 5%
Population Mitochondria Different-Phenotype (%) [10]: 24%
Population Mitotic Cells (%) [10]: 84%
Population Normal (%) [10]: 94%
Population Tubulin-Different-Phenotype (%) [10]: 20%
Total Cell Count [10]: 775
Population Apoptotic (%) [11]: 46%
Population Fragmented Nuclei (%) [11]: 15%
Population Healthy Nuclei (%) [11]: 75%
Population Hoechst High Intensity Objects (%) [11]: 11%
Population Membrane Permeable-Phenotype (%) [11]: 1%
Population Mitochondria Different-Phenotype (%) [11]: 36%
Population Mitotic Cells (%) [11]: 53%
Population Normal (%) [11]: 88%
Population Pyknosed Nuclei (%) [11]: 9%
Population Tubulin-Different-Phenotype (%) [11]: 32%
Total Cell Count [11]: 598
Population Apoptotic (%) [12]: 65%
Population Fragmented Nuclei (%) [12]: 13%
Population Healthy Nuclei (%) [12]: 80%
Population Hoechst High Intensity Objects (%) [12]: 8%
Population Membrane Permeable-Phenotype (%) [12]: 0%
Population Mitochondria Different-Phenotype (%) [12]: 47%
Population Mitotic Cells (%) [12]: 34%
Population Normal (%) [12]: 91%
Population Pyknosed Nuclei (%) [12]: 5%
Population Tubulin-Different-Phenotype (%) [12]: 39%
Total Cell Count [12]: 596
